Assay results: ChEMBL document CHEMBL5370602, “Structure-Based Design of a Lead Compound Derived from Natural Schweinfurthins with Antitumor Properties That Target Oxysterol-Binding Protein” (J Med Chem, 2023)

Experiments:
U-87 MG = assay: Antiproliferative activity against human U-87 MG cells assessed as inhibition of cell proliferation incubated for 72 hrs by CellTiter-Glo luminescent assay; type: functional, cell-based, U-87MG ATCC
How it was run: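 A549 in RPMI 1640 and U-87MG in DMEM, each with 10% FCS and 1% glutamine, at 37 °C and 5% CO₂. Cells seeded at 3000/well, dosed the next day, treated 72 h. Viability read by CellTiter-Glo luminescence with DMSO-treated cells set to 100%. IC50 taken from survival curves over three independent experiments.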

[1] = target: T1, Oxysterol-binding protein 1 (Homo sapiens, UniProt P22059); assay: Inhibition of human C-terminal 6-His tagged OSBP ORD domain (401 to 807 residues) expressed in baculovirus-infected Sf9 cells assessed as reduction in DHE transfer from liposome (Le mimicking ER) to liposome (Lg mimicking golgi) with compound by FRET assay
T1 sequence (P22059 whole entry): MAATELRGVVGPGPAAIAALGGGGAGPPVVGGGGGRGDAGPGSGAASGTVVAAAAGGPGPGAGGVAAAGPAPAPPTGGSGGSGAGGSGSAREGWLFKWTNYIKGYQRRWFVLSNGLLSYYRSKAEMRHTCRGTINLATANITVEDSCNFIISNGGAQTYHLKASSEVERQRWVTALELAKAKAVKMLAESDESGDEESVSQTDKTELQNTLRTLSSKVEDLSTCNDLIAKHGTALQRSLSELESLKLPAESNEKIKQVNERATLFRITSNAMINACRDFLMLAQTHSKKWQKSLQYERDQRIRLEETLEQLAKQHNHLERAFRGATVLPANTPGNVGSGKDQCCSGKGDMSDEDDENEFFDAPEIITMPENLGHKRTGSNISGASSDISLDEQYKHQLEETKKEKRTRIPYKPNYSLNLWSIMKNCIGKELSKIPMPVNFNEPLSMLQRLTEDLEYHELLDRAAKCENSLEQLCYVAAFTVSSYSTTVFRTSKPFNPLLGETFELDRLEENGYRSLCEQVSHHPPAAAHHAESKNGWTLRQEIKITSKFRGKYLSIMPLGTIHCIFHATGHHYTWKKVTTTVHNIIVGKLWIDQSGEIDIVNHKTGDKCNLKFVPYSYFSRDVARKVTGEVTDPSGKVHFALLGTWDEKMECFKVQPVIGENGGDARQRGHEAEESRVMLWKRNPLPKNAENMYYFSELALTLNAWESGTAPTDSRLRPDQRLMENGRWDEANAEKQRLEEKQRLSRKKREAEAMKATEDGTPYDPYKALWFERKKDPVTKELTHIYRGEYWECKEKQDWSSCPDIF
How it was run: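 Purified human OSBP ORD (401-807, C-terminal 6×His) from baculovirus-infected Sf9 cells, used in a DHE sterol transfer fluorescence assay. Signal corrected for compound fluorescence. Kinetics fitted linearly or by ΔF = ΔFmax(1 − e^−kt) to give apparent k, which was plotted against compound concentration. Ki from a quadratic (tight binders) or hyperbolic equation, three independent experiments.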

mTORC1 (Homo sapiens) [2] = target: T2, mTORC1 (Homo sapiens) (UniProt P42345+Q8N122+Q9BVC4); assay: Inhibition of mTORC1 signalling in human U-87 MG cells assessed as decrease in S6K phosphorylation at T389 residue at 0.05 to 1 uM incubated for 48 hrs by Western blot analysis; type: cell-based
How it was run: (§1)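 U-87 MG cells cultured two days, then exposed 48 h to increasing doses. Lysed in RIPA with protease inhibitors; 5 µg protein run on 4-20% SDS gels and transferred to PVDF. Probed for phospho/total AKT, S6, S6K, P62 and LC3, detected by ECL. Band intensities normalized to β-actin.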

mTORC1 (Homo sapiens) [3] = target: T2, mTORC1 (Homo sapiens); assay: Inhibition of mTORC1 signalling in human U-87 MG cells assessed as decrease in S6 phosphorylation at S240/244 residue at 0.05 to 1 uM incubated for 48 hrs by Western blot analysis; type: cell-based; how it was run: as §1
[4] = Metabolic stability in mouse liver microsomes assessed as compound remaining at 2.5 uM and measured after 45 mins in presence of NADPH by LC-MS/MS analysis; type: ADME, Microsome; conditions: read-out: Stability
[5] = Metabolic stability in mouse liver microsomes assessed as compound remaining at 2.5 uM and measured after 45 mins in absence of NADPH by LC-MS/MS analysis; type: ADME, Microsome; conditions: read-out: Stability
[6] = Toxicity in immunodeficient mouse assessed as body weight change at 100 mg/kg,ip QD for 5 days; type: organism-based; conditions: in vivo, 120 h, time 5 day
[7] = Antitumor activity in high alert medicated patient derived human GBM1 cells xenografted in immunodeficient nude mouse model assessed as tumor growth inhibition at 50 mg/kg,ip QD and measured after 9 to 11 days; type: functional
How it was run: (§2)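 Female athymic nude mice bearing subcutaneous GBM1-HAM PDX fragments (20 mm³); treatment began day 11 post-implant at tumour volumes 75-196 mm³, 10 per group. Compound i.p. daily in cyclodextrin vehicle (17 days alone, 27 days in combination); temozolomide 42 mg/kg p.o. daily for 5 days in PBS/glucose/Tween 80. Calliper volumes three times weekly; body weight and clinical signs monitored.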

[8] = Antitumor activity in high alert medicated patient derived human GBM1 cells xenografted in immunodeficient nude mouse model assessed as change in tumor volume at 50 mg/kg,ip QD and measured after 11 days relative to control; type: functional; conditions: time 11 day; how it was run: as §2

T2 sequence (Q8N122 whole entry, looked up, other chains not shown): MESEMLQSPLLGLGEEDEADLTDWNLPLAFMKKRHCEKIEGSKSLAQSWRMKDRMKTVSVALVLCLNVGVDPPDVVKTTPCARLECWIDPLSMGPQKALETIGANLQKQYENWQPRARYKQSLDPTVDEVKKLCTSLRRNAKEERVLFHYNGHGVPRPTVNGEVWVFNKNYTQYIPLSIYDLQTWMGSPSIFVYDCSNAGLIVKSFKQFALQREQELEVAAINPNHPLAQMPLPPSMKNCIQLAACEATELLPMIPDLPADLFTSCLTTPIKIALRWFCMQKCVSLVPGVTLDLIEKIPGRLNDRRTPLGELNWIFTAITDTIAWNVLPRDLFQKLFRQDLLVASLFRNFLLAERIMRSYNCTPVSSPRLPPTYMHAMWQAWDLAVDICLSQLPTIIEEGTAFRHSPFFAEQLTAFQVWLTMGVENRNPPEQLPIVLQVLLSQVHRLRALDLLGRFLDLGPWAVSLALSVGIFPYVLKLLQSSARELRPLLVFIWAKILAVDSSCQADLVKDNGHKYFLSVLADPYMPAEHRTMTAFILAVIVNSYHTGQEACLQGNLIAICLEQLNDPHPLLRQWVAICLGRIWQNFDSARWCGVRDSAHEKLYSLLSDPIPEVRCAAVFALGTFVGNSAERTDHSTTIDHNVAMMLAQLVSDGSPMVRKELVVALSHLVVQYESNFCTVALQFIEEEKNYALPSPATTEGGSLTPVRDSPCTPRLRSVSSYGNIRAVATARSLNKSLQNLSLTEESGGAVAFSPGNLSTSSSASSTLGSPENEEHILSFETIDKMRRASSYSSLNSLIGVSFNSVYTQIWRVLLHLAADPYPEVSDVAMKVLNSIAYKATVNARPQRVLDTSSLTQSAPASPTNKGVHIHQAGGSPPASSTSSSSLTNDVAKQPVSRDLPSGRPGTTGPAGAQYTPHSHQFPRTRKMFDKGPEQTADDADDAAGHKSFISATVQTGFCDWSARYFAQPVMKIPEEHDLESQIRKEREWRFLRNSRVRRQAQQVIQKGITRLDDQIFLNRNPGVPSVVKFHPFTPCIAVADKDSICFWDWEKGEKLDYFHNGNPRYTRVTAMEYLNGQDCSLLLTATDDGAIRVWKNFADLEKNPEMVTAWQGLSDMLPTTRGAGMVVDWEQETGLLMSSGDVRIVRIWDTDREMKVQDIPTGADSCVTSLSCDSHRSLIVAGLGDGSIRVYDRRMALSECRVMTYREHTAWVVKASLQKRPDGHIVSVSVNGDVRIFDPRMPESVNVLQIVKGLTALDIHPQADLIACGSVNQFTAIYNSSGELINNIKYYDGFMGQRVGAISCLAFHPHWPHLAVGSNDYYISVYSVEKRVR
T2 sequence (Q9BVC4 whole entry, looked up, other chains not shown): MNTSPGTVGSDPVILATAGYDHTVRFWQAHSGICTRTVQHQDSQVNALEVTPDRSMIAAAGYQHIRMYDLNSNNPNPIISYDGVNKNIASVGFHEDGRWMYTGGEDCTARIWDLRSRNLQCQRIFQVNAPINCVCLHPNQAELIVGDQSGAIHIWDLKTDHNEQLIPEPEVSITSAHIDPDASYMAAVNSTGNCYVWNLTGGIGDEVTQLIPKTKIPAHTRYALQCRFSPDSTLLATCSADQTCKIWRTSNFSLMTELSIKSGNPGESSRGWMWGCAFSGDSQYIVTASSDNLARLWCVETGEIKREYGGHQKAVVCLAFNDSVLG

IC50 (U-87 MG): 12.4 nM
Ki [1]: 1070 nM
inhibition (mTORC1 (Homo sapiens) [2]): Dose-Dependent Effect
inhibition (mTORC1 (Homo sapiens) [3]): Dose-Dependent Effect
remaining at 0.75 h, 2.5 µM [4]: 5.3%
remaining at 0.75 h, 2.5 µM [5]: 16%
SMILES: CC1(C)CCc2c(O)cc(/C=C/c3cc(O)c4c(c3)C[C@@H]3C(C)(C)[C@H](OC=O)CC[C@@]3(C)O4)cc2O1
Activity [6]: Non-Toxic
TGDI at 50 mg/kg [7]: 1.37%
Activity [8]: 625.61%
